The values that follow come from ChEMBL document CHEMBL1944618, “Synthesis and antifungal activity of a new series of 2-(1H-imidazol-1-yl)-1-phenylethanol derivatives” (Eur J Med Chem, 2012).

In test [1] the test system is Pichia kudriavzevii. Put plainly: Ratio MIC for fluconazole to compound for Candida krusei after 48 hrs by M27-A3 CLSI method. The class given is functional.
In test [2] the test system is Candida albicans. Put plainly: Antifungal activity against Candida albicans ATCC 24433 after 48 hrs by M27-A3 CLSI method. The format is functional. Put shortly: (§1)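 Broth microdilution in RPMI 1640, two-fold serial dilutions, final test range 0.125–64 µg mL-1 (fluconazole reference 0.0078–128 µg mL-1). Inoculum 1.0×10^3–1.5×10^3 cells mL-1 from yeasts grown 24 h at 35 °C on Sabouraud dextrose agar. Incubation 35 °C, read at 48 h. MIC = lowest concentration giving >50% turbidity decrease versus growth control. Run three times in triplicate. C. parapsilosis ATCC22019 served as QC.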

Test [3] deals with Pichia kudriavzevii. The experiment in a line: Ratio MIC for fluconazole to compound for Candida krusei PMC 0613 after 48 hrs by M27-A3 CLSI method. The class given is functional.
For test [4], the system named is Pichia kudriavzevii. The experiment in a line: Ratio MIC for fluconazole to compound for Candida krusei PMC0613 after 48 hrs by M27-A3 CLSI method.
Test [5] concerns Pichia kudriavzevii. The experiment in a line: Antifungal activity against Candida krusei PMC 0613 after 48 hrs by M27-A3 CLSI method. The format is functional. In outline: as §1
In test [6] the test system is Candida parapsilosis. The experiment in a line: Antifungal activity against Candida parapsilosis DSM 11224 after 48 hrs by M27-A3 CLSI method. The format is functional. In outline:
as §1

The test system of test [7] is Candida tropicalis. The experiment in a line: Antifungal activity against Candida tropicalis DSM11953 after 48 hrs by M27-A3 CLSI method.
Test [8] has as its system Candida tropicalis. The experiment in a line: Antifungal activity against Candida tropicalis DSM 11953 after 48 hrs by M27-A3 CLSI method. The format is functional. To be noted: DSM 11953, 48 h. Put shortly:
as §1

For test [9], the system named is Candida tropicalis. Put plainly: Antifungal activity against Candida tropicalis PMC 0910 after 48 hrs by M27-A3 CLSI method. The format is functional. To be noted: PMC 0910, 48 h. In outline:
as §1

For test [10], the system named is Candida albicans. Put plainly: Antifungal activity against Candida albicans ATCC 10231 after 48 hrs by M27-A3 CLSI method. The format is functional. To be noted: ATCC 10231, 48 h. Put shortly: as §1
For test [11], the system named is Candida albicans. Put plainly: Antifungal activity against Candida albicans ATCC 76615 after 48 hrs by M27-A3 CLSI method. The class given is functional. Conditions: ATCC 76615, 48 h. Put shortly:
as §1

The subject of test [12] is Candida albicans. The experiment in a line: Antifungal activity against Candida albicans ATCC 3153 after 48 hrs by M27-A3 CLSI method. The format is functional. Conditions: ATCC 3153, 48 h. Put shortly: as §1
For test [13], the system named is Candida albicans. The experiment in a line: Antifungal activity against Candida albicans after 48 hrs by M27-A3 CLSI method. The format is functional. In outline:
as §1

In test [14] the test system is Pichia kudriavzevii. Put plainly: Antifungal activity against Candida krusei DSM 6128 after 48 hrs by M27-A3 CLSI method. The format is functional. Conditions: DSM 6128, 48 h. In outline: as §1
Test [15] relates to Candida parapsilosis. The experiment in a line: Antifungal activity against Candida parapsilosis ATCC 22019 after 48 hrs by M27-A3 CLSI method. Conditions: Lodderomyces parapsilosis, ATCC 22019, 48 h. The class given is functional. Put shortly: as §1
The next test relates to Candida. Put plainly: Antifungal activity against Candida sp. after 48 hrs by M27-A3 CLSI method. The format is functional. In outline:
as §1

The next test deals with Nakaseomyces glabratus. Put plainly: Antifungal activity against Candida glabrata PMC 0805 after 48 hrs by M27-A3 CLSI method. The class given is functional. To be noted: PMC 0805, 48 h. In outline: as §1
The mark [16] stands for this setting: Candida albicans, ATCC 24433, 48 h, read-out: MIC.
[17] abbreviates: Pichia kudriavzevii, PMC 0613, 48 h, read-out: MIC.
[18] abbreviates: Lodderomyces parapsilosis, DSM 11224, 48 h, read-out: MIC.

In brackets after ≈: the same amount, converted by molar mass.

Broadly, the MIC is the least concentration at which growth counts as inhibited. On to `O=C(OC(Cn1ccnc1)c1ccc(F)cc1)c1ccc(-c2ccccc2)cc1` (single isomer, unassigned; (-)), for which the Ratio in the test with Pichia kudriavzevii [1], with Pichia kudriavzevii [3] and in the test with Pichia kudriavzevii [4] was 90 each time. Besides, the MIC is 0.125 µg/mL (≈ 0.323 µM) in the test with Candida albicans [2], 0.125 µg/mL (≈ 0.323 µM) against Pichia kudriavzevii [5], 0.08 µg/mL (≈ 0.207 µM) against Candida parapsilosis [6] and 0.27 µg/mL (≈ 0.699 µM) in the test with Candida tropicalis [7].

With `O=C(OC(Cn1ccnc1)c1ccccc1)c1ccc(-c2ccccc2)cc1` (single isomer, unassigned; (-)), the Ratio in the test on Pichia kudriavzevii [1], in the test with Pichia kudriavzevii [3] and in the test with Pichia kudriavzevii [4] was 30 throughout. Besides, the MIC came out at 0.15 µg/mL (≈ 0.407 µM) against Candida albicans [2], 0.37 µg/mL (≈ 1 µM) in the test on Pichia kudriavzevii [5], 0.125 µg/mL (≈ 0.339 µM) against Candida parapsilosis [6] and 0.15 µg/mL (≈ 0.407 µM) with Candida tropicalis [7].

For `O=C(OC(Cn1ccnc1)c1ccccc1)c1ccc(-c2ccccc2)cc1` (single isomer, unassigned; (+)), the MIC in the test on Candida albicans [2] was 33.7 µg/mL (≈ 91.5 µM); with Pichia kudriavzevii [5] it was 21.33 µg/mL (≈ 57.9 µM); against Candida parapsilosis [6], 26.67 µg/mL (≈ 72.4 µM); against Candida tropicalis [7] it was 26.67 µg/mL (≈ 72.4 µM).

Usually MIC50 stands for the lowest concentration that inhibits either 50% of growth or 50% of the strains tested, depending on the study. As usually defined, the MIC90 is an inhibitory concentration at the 90% level, which refers to growth in some studies and to a panel of isolates in others. With `O=C(Nc1cc(Cl)nc(Cl)c1)OC(Cn1ccnc1)c1ccc(Cl)cc1` (racemic), the MIC with Candida tropicalis [8], in the test with Candida tropicalis [9], against Candida albicans [10], in the test with Candida albicans [11], in the test on Candida albicans [2] (setting [16]) and with Candida albicans [12] was over 64 µg/mL in each case. In addition, the MIC in the test on Pichia kudriavzevii [5] (setting [17]) is over 64 µg/mL; against Candida albicans [13], 119 µg/mL (≈ 289 µM); in the test with Candida parapsilosis [6] (setting [18]), over 64 µg/mL; in the test on Pichia kudriavzevii [14], over 64 µg/mL; with Candida parapsilosis [15] it was over 64 µg/mL; against Candida it was 121 µg/mL (≈ 294 µM). For the same compound, in the test on Nakaseomyces glabratus, the MIC is over 64 µg/mL. Also, the MIC50 against Candida albicans [13] and against Candida was 128 µg/mL (≈ 311 µM) throughout. The MIC90 against Candida albicans [13] and against Candida was 128 µg/mL (≈ 311 µM) throughout.

Take `Cl.O=C(OC(Cn1ccnc1)c1ccc(Cl)cc1)c1cccc(C(F)(F)F)c1` (racemic): the MIC in the test with Candida tropicalis [8] was 32 µg/mL; in the test with Candida tropicalis [9], 0.5 µg/mL; with Candida albicans [10], 4 µg/mL; in the test on Candida albicans [11], over 64 µg/mL; in the test on Candida albicans [2] (setting [16]), 8 µg/mL; with Candida albicans [12] it was 8 µg/mL. In addition, the MIC in the test on Pichia kudriavzevii [5] (setting [17]) is 32 µg/mL; against Candida albicans [13] it was 46.3 µg/mL; in the test on Candida parapsilosis [6] (setting [18]), 8 µg/mL; with Pichia kudriavzevii [14] it was 32 µg/mL; with Candida parapsilosis [15], over 64 µg/mL; in the test with Candida it was 43.8 µg/mL. Further, the minimum inhibitory concentration (MIC) with Nakaseomyces glabratus stood at 32 µg/mL. Besides, the MIC50 stood at 8 µg/mL against Candida albicans [13] and 32 µg/mL against Candida. For the same compound, the MIC90 is 16 µg/mL with Candida albicans [13] and 128 µg/mL with Candida.

In the case of `OC(Cn1ccnc1)c1ccccc1` (racemic), the MIC against Candida tropicalis [8] was 64 µg/mL (≈ 340 µM); in the test on Candida tropicalis [9], over 64 µg/mL; against Candida albicans [10], over 64 µg/mL; with Candida albicans [11] it was over 64 µg/mL; in the test on Candida albicans [2] (setting [16]), 64 µg/mL (≈ 340 µM); against Candida albicans [12], at least 64 µg/mL. Besides, the MIC with Pichia kudriavzevii [5] (setting [17]) is over 64 µg/mL; against Candida albicans [13], 107 µg/mL (≈ 567 µM); in the test with Candida parapsilosis [6] (setting [18]), at least 64 µg/mL; against Pichia kudriavzevii [14], over 64 µg/mL; with Candida parapsilosis [15], at least 64 µg/mL; in the test on Candida, 98.5 µg/mL (≈ 523 µM). Also, the minimum inhibitory concentration (MIC) in the test on Nakaseomyces glabratus is over 64 µg/mL. Moreover, the figures for the MIC50 against Candida albicans [13] and against Candida were 128 µg/mL (≈ 680 µM) and 64 µg/mL (≈ 340 µM), respectively. Besides, the MIC90 with Candida albicans [13] and with Candida was 128 µg/mL (≈ 680 µM) throughout.
